Assay [1] has as its system K562. As to the kind of experiment: Induction of apoptosis in human K562 cells assessed as early apoptotic cells at 2.5 uM after 48 hrs by Annexin V-FITC/propidium iodide staining based flow cytometry (reference value: 9.6%). It counts as functional.
The subject of assay [2] is K562. As to the kind of experiment: Induction of apoptosis in human K562 cells assessed as increase in early apoptotic cells at 2.5 to 10 uM after 48 hrs by Annexin V-FITC/propidium iodide staining based flow cytometry relative to control. The assay is classed as functional. On the technique in general: Flow cytometry measures light scatter and fluorescence of single cells or particles in a stream.

A further assay deals with Neutrophil collagenase (Homo sapiens, UniProt P22894). As to the kind of experiment: Inhibition of recombinant human MMP8 (Phe99 to Gln269 residues) expressed in Escherichia coli using Ac-Pro-Leu-Gly-S-Leu-Leu-Gly-OEt as substrate after 1 hr measured at 1 min time interval for 30 mins by microplate photometric method. Summed up: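 Commercial MMP kits; compound preincubated with enzyme before chromogenic substrate was added. Reactions at 37 °C for 1 h, with at least six inhibitor concentrations in triplicate. Absorbance at 410 nm read every 1 min for 30 min. NNGH used as reference inhibitor. IC50 taken from semi-logarithmic dose-response plots.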

The subject of assay [3] is K562. In words: Induction of apoptosis in human K562 cells assessed as necrotic cells at 5 uM after 48 hrs by Annexin V-FITC/propidium iodide staining based flow cytometry (reference value: 0%). The assay is classed as functional.

SMILES strings stand for the structures.

The values that follow come from ChEMBL document CHEMBL4130487, “A pentanoic acid derivative targeting matrix metalloproteinase-2 (MMP-2) induces apoptosis in a chronic myeloid leukemia cell line” (Eur J Med Chem, 2017).

Broadly, the IC50 is the concentration at which inhibition is half-maximal.

Chain of Neutrophil collagenase (P22894 whole entry): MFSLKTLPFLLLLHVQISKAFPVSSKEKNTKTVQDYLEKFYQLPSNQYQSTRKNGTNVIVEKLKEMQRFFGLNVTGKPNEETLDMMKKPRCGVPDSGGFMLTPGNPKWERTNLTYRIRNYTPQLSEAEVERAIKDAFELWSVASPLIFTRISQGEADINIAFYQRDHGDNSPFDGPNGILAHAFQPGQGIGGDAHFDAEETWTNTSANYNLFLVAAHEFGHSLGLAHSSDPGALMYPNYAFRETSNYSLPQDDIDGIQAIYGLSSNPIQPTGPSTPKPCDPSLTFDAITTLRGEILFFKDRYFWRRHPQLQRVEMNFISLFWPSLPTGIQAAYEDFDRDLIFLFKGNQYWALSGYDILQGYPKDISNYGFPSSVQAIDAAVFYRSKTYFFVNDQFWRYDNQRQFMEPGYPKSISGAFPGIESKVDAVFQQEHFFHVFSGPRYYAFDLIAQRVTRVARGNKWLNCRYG

Take `CCCCCNC(=O)CC[C@H](NS(=O)(=O)c1ccc([N+](=O)[O-])cc1)C(=O)O`: the Activity was found to be 14.3% with K562 [1] and 0.1% in the assay with K562 [3]. Besides, in the assay on K562 [2], the “fold change (FC)” value was “<=300”. In addition, at Neutrophil collagenase, the IC50 was more than 500 µM.
